Here are results for twelve compounds from ChEMBL document CHEMBL1156239, “Synthesis, anticonvulsant and antimicrobial activities of some new 2-acetylnaphthalene derivatives” (Bioorg Med Chem, 2010).

Data set [1] concerns Mus musculus. Description: Anticonvulsant activity in CF1 mouse assessed as inhibition of maximal electroshock-induced seizures at 30 mg/kg, ip after 0.5 hrs. Also noted: dose 30 mg/kg. In kind it is functional, organism-based. Summed up:
(§1)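 Male albino CF#1 mice (18–25.5 g), compound suspended in 0.5% methylcellulose, given ip 0.5 h or 4 h before test. Eyes treated with 0.5% tetracaine HCl in saline; corneal-type MES at 60 Hz, 50 mA for 0.2 s; protection scored as animals protected/tested.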

Data set [2] deals with Mus musculus. As to the kind of experiment: Anticonvulsant activity in CF1 mouse assessed as inhibition of maximal electroshock-induced seizures at 100 mg/kg, ip after 0.5 hrs. Also noted: dose 100 mg/kg. In kind it is functional, organism-based. Summed up: as §1
The test system of data set [3] is Mus musculus. As to the kind of experiment: Anticonvulsant activity in CF1 mouse assessed as inhibition of maximal electroshock-induced seizures at 300 mg/kg, ip after 0.5 hrs. The data set is classed as functional, organism-based. On the set-up: dose 300 mg/kg. The procedure, abridged:
as §1

In data set [4] the test system is Mus musculus. As to the kind of experiment: Anticonvulsant activity in CF1 mouse assessed as inhibition of maximal electroshock-induced seizures at 30 mg/kg, ip after 4 hrs. In kind it is functional, organism-based. Also noted: dose 30 mg/kg. Summed up:
as §1

The subject of data set [5] is Mus musculus. Description: Anticonvulsant activity in CF1 mouse assessed as inhibition of maximal electroshock-induced seizures at 100 mg/kg, ip after 4 hrs. The data set is classed as functional, organism-based. On the set-up: dose 100 mg/kg. Summed up:
as §1

The subject of data set [6] is Mus musculus. As to the kind of experiment: Anticonvulsant activity in CF1 mouse assessed as inhibition of maximal electroshock-induced seizures at 300 mg/kg, ip after 4 hrs. The data set is classed as functional, organism-based. Also noted: dose 300 mg/kg. The procedure, abridged: as §1
Data set [7] has as its system Mus musculus. Description: Neurotoxicity in CF1 mouse at 30 mg/kg, ip after 0.5 hrs by rotarod test. As to conditions: in vivo. On the set-up: dose 30 mg/kg, route intraperitoneal. In kind it is toxicity, organism-based. The procedure, abridged: (§2)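 Male albino CF#1 mice (18–25.5 g) dosed ip with compound suspended in 0.5% methylcellulose, 0.5 h or 4 h before testing; neurotoxicity assessed by rotarod, scored as number toxic/number tested.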

Data set [8] has as its system Mus musculus. Description: Neurotoxicity in CF1 mouse at 100 mg/kg, ip after 0.5 hrs by rotarod test. The data set is classed as toxicity, organism-based. On the set-up: dose 100 mg/kg, route intraperitoneal. As to conditions: in vivo. Summed up:
as §2

The subject of data set [9] is Mus musculus. As to the kind of experiment: Neurotoxicity in CF1 mouse at 300 mg/kg, ip after 0.5 hrs by rotarod test. The data set is classed as toxicity, organism-based. On the set-up: dose 300 mg/kg, route intraperitoneal. The note with it: in vivo. The procedure, abridged: as §2
Data set [10] deals with Mus musculus. As to the kind of experiment: Neurotoxicity in CF1 mouse at 30 mg/kg, ip after 4 hrs by rotarod test. Also noted: dose 30 mg/kg, route intraperitoneal. The note with it: in vivo. The data set is classed as toxicity, organism-based. The procedure, abridged:
as §2

For data set [11], the system named is Mus musculus. As to the kind of experiment: Neurotoxicity in CF1 mouse at 100 mg/kg, ip after 4 hrs by rotarod test. The data set is classed as toxicity, organism-based. Also noted: dose 100 mg/kg, route intraperitoneal. As to conditions: in vivo. Summed up:
as §2

Data set [12] relates to Mus musculus. As to the kind of experiment: Neurotoxicity in CF1 mouse at 300 mg/kg, ip after 4 hrs by rotarod test. The data set is classed as toxicity, organism-based. Also noted: dose 300 mg/kg, route intraperitoneal. As to conditions: in vivo. The procedure, abridged: as §2
The test system of data set [13] is Staphylococcus aureus. Description: Antibacterial activity against Staphylococcus aureus ATCC 25923 after 24 hrs by broth microdilution method. The data set is classed as functional. The note with it: ATCC 25923, 24 h. The procedure, abridged: (§3)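 Broth microdilution in Mueller Hinton broth; compound stocks in DMSO, diluted into test medium. Plates incubated at 35 °C and read visually after 24 h. MIC taken as lowest concentration preventing visible growth. Ampicillin reference.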

The subject of data set [14] is Enterococcus faecalis. As to the kind of experiment: Antibacterial activity against Enterococcus faecalis ATCC 29212 after 24 hrs by broth microdilution method. The data set is classed as functional. The note with it: ATCC 29212, 24 h. The procedure, abridged: as §3
The test system of data set [15] is Escherichia coli. Description: Antibacterial activity against Escherichia coli ATCC 25922 after 24 hrs by broth microdilution method. In kind it is functional. The note with it: ATCC 25922, 24 h. The procedure, abridged:
as §3

In data set [16] the test system is Pseudomonas aeruginosa. As to the kind of experiment: Antibacterial activity against Pseudomonas aeruginosa ATCC 27853 after 24 hrs by broth microdilution method. The data set is classed as functional. As to conditions: ATCC 27853, 24 h. The procedure, abridged:
as §3

Data set [17] concerns Pichia kudriavzevii. As to the kind of experiment: Antifungal activity against Candida krusei ATCC 6258 after 48 hrs by broth microdilution method. The data set is classed as functional. The note with it: ATCC 6258, 48 h.
In data set [18] the test system is Candida parapsilosis. Description: Antifungal activity against Candida parapsilosis ATCC 22019 after 48 hrs by broth microdilution method. In kind it is functional. The note with it: Lodderomyces parapsilosis, ATCC 22019, 48 h.
The subject of data set [19] is Mus musculus. As to the kind of experiment: Neurotoxicity in CF1 mouse assessed as hyperactivity at 300 mg/kg, ip after 0.5 hrs by rotarod test. In kind it is toxicity, organism-based. On the set-up: dose 300 mg/kg, route intraperitoneal. As to conditions: in vivo.
In data set [20] the test system is Mus musculus. Description: Neurotoxicity in CF1 mouse assessed as ability to grasp rotarod at 300 mg/kg, ip after 4 hrs by rotarod test. In kind it is toxicity, organism-based. Also noted: dose 300 mg/kg, route intraperitoneal. As to conditions: in vivo. The procedure, abridged: (§4)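 Male albino CF#1 mice (18–25.5 g), free access to food and water except during testing, under NINDS Anticonvulsant Screening Program procedures. Compounds were suspended in 0.5% methylcellulose and given ip. Neurotoxicity was scored by rotarod 0.5 h and 4 h after dosing, at screening doses of 30, 100 or 300 mg/kg. Results are reported as affected/tested animals.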

The subject of data set [21] is Mus musculus. Description: Neurotoxicity in CF1 mouse assessed as mortality at 300 mg/kg, ip after 4 hrs by rotarod test. The data set is classed as toxicity, organism-based. On the set-up: dose 300 mg/kg, route intraperitoneal. As to conditions: in vivo. The procedure, abridged: as §4

Converted amounts (≈) assume the structure as drawn. The source made the active and inactive calls. No cut-off for these calls is given here.

For the compound `CC(C)CC(=O)OC(C)c1ccc2ccccc2c1` (centres undefined), the inhibition entry in data set [1], in data set [2], in [3], in [4], in data set [5] and in data set [6] was “inactive” in each case. In addition, the Activity result in data set [7], in data set [8], in [9], in data set [10], in data set [11] and in data set [12] was “Non-toxic” throughout.

For the compound `O=C(OC(Cn1ccnc1)c1ccc2ccccc2c1)c1ccc(Cl)cc1` (centres undefined), the MIC in data set [13] stood at 32 µg/mL (≈ 84.9 µM); in data set [14], 128 µg/mL (≈ 340 µM); in data set [15], 1020 µg/mL (≈ 2720 µM); in data set [16] it was 1020 µg/mL (≈ 2720 µM); in data set [17] it was 512 µg/mL (≈ 1360 µM); in [18], 512 µg/mL (≈ 1360 µM). Further, the inhibition entry in [1], in data set [2], in data set [4], in data set [5] and in [6] was “inactive” each time. Moreover, in data set [3], the inhibition result is “Active”. The Activity entry in data set [7], in data set [8], in [10], in data set [11] and in data set [12] was “Non-toxic” in each case.

As to `C/C(=N\CCCC(=O)O)c1ccc2ccccc2c1O`, the inhibition entry in data set [1], in data set [2], in data set [3], in [4], in data set [5] and in data set [6] was “inactive” throughout. The Activity result in [7] is “Non-toxic”; in [8] it was “Non-toxic”; in data set [9] it was “Toxic”; in data set [10], “Non-toxic”; in data set [11], “Non-toxic”; in [12] it was “Non-toxic”.

For the compound `CC(OC(=O)CCCNC(=O)OC(C)(C)C)c1ccc2ccccc2c1` (centres undefined), the inhibition result in data set [1], in data set [2], in data set [3], in data set [4], in data set [5] and in data set [6] was “inactive” in each case. Also, the Activity result in [7], in data set [9], in [10], in [11] and in data set [12] was “Non-toxic” in each case.

Consider `CCCCC(=O)OC(Cn1ccnc1)c1ccc2ccccc2c1` (centres undefined), for which the MIC was 8 µg/mL (≈ 24.8 µM) in data set [13]; 32 µg/mL (≈ 99.3 µM) in data set [14]; over 1020 µg/mL in [15]; over 1020 µg/mL in data set [16]; 128 µg/mL (≈ 397 µM) in data set [17]; 128 µg/mL (≈ 397 µM) in data set [18]. Also, the inhibition result in data set [1], in data set [2] and in [3] was “Active” throughout. For the same compound, in data set [4], the inhibition result is “inactive”. For the same compound, the Activity result in [7] was “Non-toxic”; in data set [8], “Non-toxic”; in data set [19], “Toxic”; in data set [10], “Non-toxic”; in [11], “Non-toxic”; in data set [12], “Toxic”. For the same compound, the Activity entry in data set [20] and in data set [21] was “Toxic” throughout.

As to `CCCCC(=O)OC(C)c1ccc2ccccc2c1` (centres undefined), the inhibition entry in data set [1], in data set [2], in data set [3], in data set [4], in data set [5] and in [6] was “inactive” throughout. The Activity entry in data set [7], in data set [8], in [9], in [10], in data set [11] and in data set [12] was “Non-toxic” in each case.

For the compound `CC1(C)S[C@@H]2[C@H](NC(=O)[C@H](N)c3ccccc3)C(=O)N2[C@H]1C(=O)O` [AMPICILLIN], the figures for the MIC in [13], in data set [14] and in data set [15] were 1 µg/mL (≈ 2.86 µM), 2 µg/mL (≈ 5.72 µM) and 8 µg/mL (≈ 22.9 µM), respectively.

Regarding `CC(C)(C)OC(=O)NCCCC(=O)OC(Cn1ccnc1)c1ccc2ccccc2c1` (centres undefined), the MIC in data set [13] was 16 µg/mL (≈ 37.8 µM); in [14] it was 128 µg/mL (≈ 302 µM); in [15], over 1020 µg/mL; in data set [16], over 1020 µg/mL; in data set [17] it was over 1020 µg/mL; in [18], over 1020 µg/mL. Besides, the inhibition entry in data set [1], in [4] and in data set [5] was “inactive” in each case. Besides, the inhibition entry in data set [2], in [3] and in [6] was “Active” each time. Also, the Activity entry in data set [7], in [10], in data set [11] and in data set [12] was “Non-toxic” throughout.

With `O=C(Cn1ccnc1)c1ccc2ccccc2c1O`, the MIC is 64 µg/mL (≈ 254 µM) in data set [13]; 64 µg/mL (≈ 254 µM) in data set [14]; 1020 µg/mL (≈ 4060 µM) in [15]; over 1020 µg/mL in data set [16]; 64 µg/mL (≈ 254 µM) in data set [17]; 32 µg/mL (≈ 127 µM) in [18]. For the same compound, the inhibition result in data set [1], in data set [2], in data set [4] and in data set [5] was “inactive” throughout. In addition, the inhibition entry in data set [3] and in [6] was “Active” throughout. Further, the Activity result in [7], in data set [8], in [10], in data set [11] and in [12] was “Non-toxic” each time.

As for `CCCC(CCC)C(=O)OC(C)c1ccc2ccccc2c1` (centres undefined), the inhibition result in [1], in [2], in [3], in [4], in [5] and in data set [6] was “inactive” each time. Moreover, the Activity result in data set [7], in [8], in data set [9], in data set [10], in data set [11] and in data set [12] was “Non-toxic” in each case.

Regarding `OC(Cn1cncn1)(Cn1cncn1)c1ccc(F)cc1F` [FLUCONAZOLE], the minimal inhibitory concentration (MIC) in [17] came out at 64 µg/mL (≈ 209 µM); in data set [18], 8 µg/mL (≈ 26.1 µM).

`Oc1c(C(O)Cn2ccnc2)ccc2ccccc12` (centres undefined): the MIC was 512 µg/mL (≈ 2010 µM) in data set [13]; 256 µg/mL (≈ 1010 µM) in [14]; over 1020 µg/mL in data set [15]; over 1020 µg/mL in [16]; 512 µg/mL (≈ 2010 µM) in data set [17]; 512 µg/mL (≈ 2010 µM) in [18]. In addition, the inhibition result in data set [1], in data set [2], in data set [3], in [4], in data set [5] and in data set [6] was “inactive” each time. Also, the Activity entry in data set [7], in data set [8], in data set [10], in data set [11] and in data set [12] was “Non-toxic” throughout.
